# From ChEMBL document CHEMBL1144572, “Synthesis and biological evaluation of gamma-aminophosphonates as potent, subtype-selective sphingosine 1-phosphate receptor agonists and antagonists” (Bioorg Med Chem, 2007)
# Calls of active or inactive are those of the source. The calls are words filed in the database; no cut-off is given here.
# Assays:
# [1] = molecular target: T1, Sphingosine 1-phosphate receptor 1 (Homo sapiens, UniProt P21453); assay: Activity at human S1P1 receptor expressed in HEK293T cells by [35S]GTP-gamma-S binding assay; format: functional, cell-based, HEK-293T; settings: for Activity: HEK-293T
# In short: (§1)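 Individual human S1P receptor subtypes and individual G protein subunits forced into expression in HEK293T cells; receptor-dependent [γ-35S]GTP binding measured in vitro. EC50 in nM as the mean of at least three experiments.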
# [2] = molecular target: T2, Sphingosine 1-phosphate receptor 5 (Homo sapiens, UniProt Q9H228); assay: Activity at human S1P5 receptor expressed in HEK293T cells by [35S]GTP-gamma-S binding assay; format: functional, cell-based, HEK-293T; in short: as §1
# [3] = molecular target: T3, Sphingosine 1-phosphate receptor 2 (Homo sapiens, UniProt O95136); assay: Efficacy at human S1P2 receptor expressed in HEK293T cells relative to S1P; format: functional, cell-based; settings: HEK-293T
# In short: (§2)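 Individual human S1P receptor subtypes co-expressed with individual G protein subunits in HEK293T cells; [γ-35S]GTP binding. Emax normalized to the maximal activation by endogenous S1P at each receptor.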
# [4] = molecular target: T4, Sphingosine 1-phosphate receptor 4 (Homo sapiens, UniProt O95977); assay: Activity at human S1P4 receptor expressed in HEK293T cells by [35S]GTP-gamma-S binding assay; format: functional, cell-based, HEK-293T; in short: as §1
# T4 sequence (O95977 whole entry): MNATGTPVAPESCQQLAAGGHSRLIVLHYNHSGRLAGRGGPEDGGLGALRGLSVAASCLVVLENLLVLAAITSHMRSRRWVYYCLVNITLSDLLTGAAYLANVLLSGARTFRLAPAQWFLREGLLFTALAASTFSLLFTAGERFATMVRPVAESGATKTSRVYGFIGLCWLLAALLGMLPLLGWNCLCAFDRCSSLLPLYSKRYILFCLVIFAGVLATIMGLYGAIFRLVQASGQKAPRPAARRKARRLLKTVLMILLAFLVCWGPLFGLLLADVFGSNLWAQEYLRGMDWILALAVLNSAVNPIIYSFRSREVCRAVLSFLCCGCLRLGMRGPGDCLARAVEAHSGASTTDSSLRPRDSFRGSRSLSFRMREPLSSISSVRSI
# [5] = molecular target: T5, Sphingosine 1-phosphate receptor 3 (Homo sapiens, UniProt Q99500); assay: Efficacy at human S1P3 receptor expressed in HEK293T cells relative to S1P; format: functional, cell-based; settings: HEK-293T; in short: as §2
# [6] = molecular target: T6, Sphingosine 1-phosphate receptor 4 (Homo sapiens) (UniProt O95977); assay: Efficacy at human S1P4 receptor expressed in HEK293T cells relative to S1P; format: functional, cell-based; settings: HEK-293T; in short: as §2
# T6 sequence (whole entry): T4 sequence (O95977 whole entry)
# [7] = molecular target: T5, Sphingosine 1-phosphate receptor 3; assay: Activity at human S1P3 receptor expressed in HEK293T cells by [35S]GTP-gamma-S binding assay; format: functional, cell-based, HEK-293T; settings: for Activity: HEK-293T; in short: as §1
# [8] = molecular target: T2, Sphingosine 1-phosphate receptor 5; assay: Efficacy at human S1P5 receptor expressed in HEK293T cells relative to S1P; format: functional, cell-based; settings: HEK-293T; in short: as §2
# [9] = molecular target: T3, Sphingosine 1-phosphate receptor 2; assay: Activity at human S1P2 receptor expressed in HEK293T cells by [35S]GTP-gamma-S binding assay; format: functional, cell-based; settings: for Activity: HEK-293T; in short: as §1
# [10] = molecular target: T1, Sphingosine 1-phosphate receptor 1; assay: Efficacy at human S1P1 receptor expressed in HEK293T cells relative to S1P; format: functional, cell-based; settings: HEK-293T; in short: as §2
# Mus musculus [11] = assay: Effect on vascular permeability in C57BL/6 mouse assessed as capillary leakage in kidney at 25 mg/kg by Evans blue extravasation assay; format: functional, organism-based; parameters: dose 25 mg/kg
# In short: (§3)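 C57BL/6 mice given compound (25 mg/kg) or vehicle (2% hydroxypropyl β-cyclodextrin) two hours before 2% Evans blue dye (20 mg/kg) via jugular vein. Tissues harvested 30 min later. Dye extracted into formamide, read spectrometrically and quantified against a standard curve. n = 4 per group, mean ± SE, compared with vehicle.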
# Mus musculus [12] = assay: Effect on vascular permeability in C57BL/6 mouse assessed as capillary leakage in lung at 25 mg/kg by Evans blue extravasation assay; format: functional, organism-based; parameters: dose 25 mg/kg; in short: as §3
# Mus musculus [13] = assay: Inhibition of VPC44152-evoked lymphopenia in mouse at 22 mg/kg; format: functional, organism-based; parameters: dose 22 mg/kg
# [14] = molecular target: T1, Sphingosine 1-phosphate receptor 1; assay: Displacement of [32P]S1P from human S1P1 receptor expressed in HEK293T cells; format: cell-based, HEK-293T
# [15] = molecular target: T5, Sphingosine 1-phosphate receptor 3; assay: Displacement of [32P]S1P from human S1P3 receptor expressed in HEK293T cells; format: cell-based, HEK-293T
# T1 sequence (P21453 whole entry): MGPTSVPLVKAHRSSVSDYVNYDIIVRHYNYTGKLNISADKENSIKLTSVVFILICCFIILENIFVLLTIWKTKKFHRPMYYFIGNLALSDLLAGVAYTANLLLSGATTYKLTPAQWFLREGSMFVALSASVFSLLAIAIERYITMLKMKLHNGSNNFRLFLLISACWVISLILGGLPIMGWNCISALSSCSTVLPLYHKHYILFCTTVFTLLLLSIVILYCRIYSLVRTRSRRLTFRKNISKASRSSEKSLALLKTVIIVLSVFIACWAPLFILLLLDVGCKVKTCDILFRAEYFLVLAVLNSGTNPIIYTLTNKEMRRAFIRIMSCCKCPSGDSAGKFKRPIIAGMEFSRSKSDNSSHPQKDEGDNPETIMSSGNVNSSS
# T5 sequence (Q99500 whole entry): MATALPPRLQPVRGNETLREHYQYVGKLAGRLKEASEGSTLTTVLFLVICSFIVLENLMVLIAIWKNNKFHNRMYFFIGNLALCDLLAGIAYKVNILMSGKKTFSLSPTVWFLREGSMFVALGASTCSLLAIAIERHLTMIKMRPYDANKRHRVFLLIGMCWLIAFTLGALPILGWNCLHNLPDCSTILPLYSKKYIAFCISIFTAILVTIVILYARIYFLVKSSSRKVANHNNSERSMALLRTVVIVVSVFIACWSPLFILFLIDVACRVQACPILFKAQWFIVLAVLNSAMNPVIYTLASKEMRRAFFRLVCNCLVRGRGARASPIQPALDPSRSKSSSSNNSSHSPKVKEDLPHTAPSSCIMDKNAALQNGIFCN
# T3 sequence (O95136 whole entry): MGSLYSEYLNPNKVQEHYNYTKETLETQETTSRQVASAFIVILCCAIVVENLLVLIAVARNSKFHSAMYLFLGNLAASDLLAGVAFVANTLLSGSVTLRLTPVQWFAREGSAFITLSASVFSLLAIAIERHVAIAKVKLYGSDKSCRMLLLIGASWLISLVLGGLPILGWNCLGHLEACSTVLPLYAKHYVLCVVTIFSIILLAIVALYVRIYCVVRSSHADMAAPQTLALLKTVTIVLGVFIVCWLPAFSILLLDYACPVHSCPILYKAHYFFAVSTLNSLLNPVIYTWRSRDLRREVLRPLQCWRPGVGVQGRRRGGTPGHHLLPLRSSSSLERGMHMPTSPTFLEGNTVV
# T2 sequence (Q9H228 whole entry): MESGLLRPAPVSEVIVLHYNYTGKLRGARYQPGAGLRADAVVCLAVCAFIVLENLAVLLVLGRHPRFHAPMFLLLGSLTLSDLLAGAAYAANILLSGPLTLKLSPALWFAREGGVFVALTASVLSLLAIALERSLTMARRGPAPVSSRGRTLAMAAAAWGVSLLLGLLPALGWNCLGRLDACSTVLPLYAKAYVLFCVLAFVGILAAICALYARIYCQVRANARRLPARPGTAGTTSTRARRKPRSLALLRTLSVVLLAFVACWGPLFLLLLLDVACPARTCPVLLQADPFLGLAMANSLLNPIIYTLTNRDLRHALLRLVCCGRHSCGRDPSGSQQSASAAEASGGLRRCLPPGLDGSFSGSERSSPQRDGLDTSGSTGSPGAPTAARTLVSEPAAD
SMILES,EC50 [1] [nM],EC50 [2] [nM],ECmax [3],EC50 [4] [nM],ECmax [5],ECmax [6],EC50 [7] [nM],ECmax [8],Activity [9],Activity [10],Activity ([2]; HEK-293T),Activity [7],EC50 [9] [nM],Activity [1],Activity (Mus musculus [11]),Activity (Mus musculus [12]),Activity (Mus musculus [13]),Ki [14] [nM],Ki [15] [nM]
CCCCCCCCc1ccc(NC(=O)[C@H](N)CCP(=O)(O)O)cc1,27,76,0,2300,0.38,0.8,270,0.64,inactive,–,–,–,–,–,–,–,–,–,–
CCCCCCCCc1ccc(NC(=O)[C@@H](N)CCP(=O)(O)O)cc1,1200,–,0,–,0.3,–,15000,–,inactive,inactive,–,–,–,–,–,–,–,–,–
CCCCCCCCc1ccc(OC[C@@H](O)CCP(=O)(O)O)cc1,33,–,0,440000,0,0.45,–,0,inactive,–,inactive,inactive,–,–,–,–,–,–,–
CCCCCCCCCCc1ccc(NC(=O)[C@H](N)CCP(=O)(O)O)cc1,3.6,30,0.5,230,0.88,0.67,43,0.77,–,–,–,–,270,–,–,–,–,–,–
CCCCCCCCc1ccc(OC[C@@H](N)CCP(=O)(O)O)cc1,68,31,0,147,0,0.71,–,0.41,inactive,–,–,inactive,–,–,–,–,–,–,–
CCCCCCCCc1ccc(CCC(N)(CO)COP(=O)(O)O)cc1 (stereo not drawn),–,–,0,4,0.5,0.9,–,0.56,inactive,–,–,–,–,–,–,–,–,–,–
CCCCCCCCc1ccc(OC[C@H](N)CCP(=O)(O)O)cc1,140,47,0.5,150,0.53,0.9,100,0.5,–,–,–,–,530,–,–,–,–,–,–
CCCCCCCCc1cccc(NC(=O)[C@@H](N)CCP(=O)(O)O)c1,–,–,0,–,0,–,–,–,inactive,–,–,inactive,–,inactive,–,–,–,–,–
CCCCCCCCc1cccc(NC[C@H](N)CCP(=O)(O)O)c1,30,41,0,340,0,1.18,–,0.61,inactive,–,–,inactive,–,–,–,–,–,–,–
CCCCCCCCCCc1ccc(NC(=O)[C@H](N)CC(F)P(=O)(O)O)cc1 (stereo partly drawn),2.1,–,0.47,–,0.96,–,23,–,–,–,–,–,490,–,–,–,–,–,–
CCCCCCCc1cccc(NC(=O)[C@H](N)CCP(=O)(O)O)c1,–,–,–,–,0,–,–,–,–,–,–,inactive,–,inactive,–,–,–,–,–
CCCCCCCCc1cccc(NC(=O)[C@H](N)CCP(=O)(O)O)c1,–,33,0,6100,0,1.42,–,0.73,inactive,–,–,inactive,–,inactive,Active,Active,Active,30,300
